According to ChEMBL document CHEMBL1142489, “Tetrahydrolipstatin analogues as modulators of endocannabinoid 2-arachidonoylglycerol metabolism” (J Med Chem, 2008):

Experiments:
[1] = Inhibition of MAGL-mediated [14C]2-arachidonoyl glycerol hydrolysis to [3H]arachidonic acid in african green monkey COS cell cytosolic fraction by scintillation counting; assay type: cell-based, Chlorocebus aethiops; settings: in the assay text read “[3H]2-arachidonoyl glycerol” for “[14C]2-arachidonoyl glycerol”
Summary of the method: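 The 10000g cytosolic fraction of COS-7 cells, taken as the MAGL source, was incubated with 2-[3H]arachidonoylglycerol (1.0 mCi/mmol, 25 µM) in 50 mM Tris-HCl, pH 7.0, for 20 min at 37 °C. Products were separated by TLC. [3H]arachidonic acid was quantified by scintillation counting as the measure of activity.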

[2] = target: Cannabinoid receptor 1 (Homo sapiens, UniProt P21554); assay: Displacement of [3H]CP-55940 from human recombinant CB1 receptor expressed in HEK293 cells by scintillation counting; assay type: cell-based
Chain of Cannabinoid receptor 1 (P21554 whole entry): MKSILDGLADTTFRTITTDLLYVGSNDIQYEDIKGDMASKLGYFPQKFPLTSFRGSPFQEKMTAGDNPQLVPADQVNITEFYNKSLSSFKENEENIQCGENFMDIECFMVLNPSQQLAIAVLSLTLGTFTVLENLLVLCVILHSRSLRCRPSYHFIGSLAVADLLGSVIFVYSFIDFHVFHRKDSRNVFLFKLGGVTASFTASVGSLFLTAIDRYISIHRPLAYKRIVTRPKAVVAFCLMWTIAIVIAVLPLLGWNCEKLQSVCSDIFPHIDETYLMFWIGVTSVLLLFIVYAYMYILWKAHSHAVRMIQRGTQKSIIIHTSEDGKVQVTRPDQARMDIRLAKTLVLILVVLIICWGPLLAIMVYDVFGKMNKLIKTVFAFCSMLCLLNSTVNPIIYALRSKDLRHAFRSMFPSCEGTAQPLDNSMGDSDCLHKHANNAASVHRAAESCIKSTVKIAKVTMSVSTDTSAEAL

[3] = target: Cannabinoid receptor 2 (Homo sapiens, UniProt P34972); assay: Displacement of [3H]CP-55940 from human recombinant CB2 receptor expressed in HEK293 cells by scintillation counting; assay type: cell-based
Chain of Cannabinoid receptor 2 (P34972 whole entry): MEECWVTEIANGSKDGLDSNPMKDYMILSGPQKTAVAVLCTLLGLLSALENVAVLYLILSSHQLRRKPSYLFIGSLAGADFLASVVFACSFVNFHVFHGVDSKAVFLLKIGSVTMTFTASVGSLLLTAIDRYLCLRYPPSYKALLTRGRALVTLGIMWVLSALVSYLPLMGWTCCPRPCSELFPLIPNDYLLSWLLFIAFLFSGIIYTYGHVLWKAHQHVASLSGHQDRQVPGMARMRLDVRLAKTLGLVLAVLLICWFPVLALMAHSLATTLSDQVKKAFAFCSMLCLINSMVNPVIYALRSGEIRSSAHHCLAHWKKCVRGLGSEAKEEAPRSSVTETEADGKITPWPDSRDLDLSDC

[4] = target: T1, Diacylglycerol lipase-alpha (Homo sapiens, UniProt Q9Y4D2); assay: Inhibition of human recombinant DAGL-alpha-mediated sn-1-[14C]oleoyl-2-arachidonoyl-glycerol hydrolysis to 2-AG overexpressed in african green monkey COS7 cell membrane by scintillation counting; assay type: cell membranes, COS-7
T1 sequence (Q9Y4D2 whole entry): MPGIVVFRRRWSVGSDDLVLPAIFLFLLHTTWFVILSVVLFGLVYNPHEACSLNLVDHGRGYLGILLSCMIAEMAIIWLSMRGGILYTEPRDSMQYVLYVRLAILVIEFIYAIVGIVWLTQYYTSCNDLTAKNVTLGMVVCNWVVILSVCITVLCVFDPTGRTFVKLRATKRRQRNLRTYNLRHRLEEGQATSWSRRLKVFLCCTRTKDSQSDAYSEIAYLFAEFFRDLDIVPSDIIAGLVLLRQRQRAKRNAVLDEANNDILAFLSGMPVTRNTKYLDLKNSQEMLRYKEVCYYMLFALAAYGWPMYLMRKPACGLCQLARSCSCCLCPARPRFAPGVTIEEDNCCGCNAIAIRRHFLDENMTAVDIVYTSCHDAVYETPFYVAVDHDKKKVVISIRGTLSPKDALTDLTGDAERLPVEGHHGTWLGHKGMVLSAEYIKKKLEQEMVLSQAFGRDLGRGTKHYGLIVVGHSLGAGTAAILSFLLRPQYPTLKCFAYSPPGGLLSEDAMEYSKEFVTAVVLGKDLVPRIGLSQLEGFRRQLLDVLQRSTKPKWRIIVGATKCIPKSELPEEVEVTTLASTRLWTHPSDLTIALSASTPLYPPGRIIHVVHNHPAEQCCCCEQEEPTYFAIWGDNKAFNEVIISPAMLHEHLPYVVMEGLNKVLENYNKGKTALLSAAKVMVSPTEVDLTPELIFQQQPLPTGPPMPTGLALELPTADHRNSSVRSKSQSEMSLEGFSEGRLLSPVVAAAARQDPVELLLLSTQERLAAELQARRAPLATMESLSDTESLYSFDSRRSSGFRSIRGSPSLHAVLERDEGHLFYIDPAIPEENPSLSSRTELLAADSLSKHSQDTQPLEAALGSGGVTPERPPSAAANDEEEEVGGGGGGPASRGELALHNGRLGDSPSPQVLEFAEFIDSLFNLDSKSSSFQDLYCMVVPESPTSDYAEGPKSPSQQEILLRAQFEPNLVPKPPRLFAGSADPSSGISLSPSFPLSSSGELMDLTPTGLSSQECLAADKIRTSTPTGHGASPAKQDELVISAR

[5] = target: T2, Fatty-acid amide hydrolase 1 (Rattus norvegicus, UniProt P97612); assay: Inhibition of FAAH-mediated [14C]anandamide hydrolysis in rat brain membrane; assay type: cell membranes
T2 sequence (P97612 whole entry): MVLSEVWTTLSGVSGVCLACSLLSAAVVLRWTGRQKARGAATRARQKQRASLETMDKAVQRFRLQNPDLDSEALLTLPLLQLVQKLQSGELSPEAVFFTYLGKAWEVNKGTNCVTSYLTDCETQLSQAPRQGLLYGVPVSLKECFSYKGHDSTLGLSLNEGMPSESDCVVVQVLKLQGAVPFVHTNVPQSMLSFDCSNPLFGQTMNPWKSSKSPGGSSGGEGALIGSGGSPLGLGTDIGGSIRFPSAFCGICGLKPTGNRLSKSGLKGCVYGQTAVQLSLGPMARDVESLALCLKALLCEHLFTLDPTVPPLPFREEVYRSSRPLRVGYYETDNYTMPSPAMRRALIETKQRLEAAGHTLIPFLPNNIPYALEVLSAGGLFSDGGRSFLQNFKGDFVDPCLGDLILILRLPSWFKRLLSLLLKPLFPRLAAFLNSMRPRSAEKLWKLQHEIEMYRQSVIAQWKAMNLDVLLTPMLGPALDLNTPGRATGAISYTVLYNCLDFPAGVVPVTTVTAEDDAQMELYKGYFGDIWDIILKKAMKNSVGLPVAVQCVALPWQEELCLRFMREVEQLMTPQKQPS
Summary of the method: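 The mixture was extracted with 2 volumes of CHCl3/CH3OH 1/1. [14C]ethanolamine in the aqueous phase was measured by scintillation counting.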

[6] = Selectivity ratio of IC50 for human recombinant DAGLalpha over IC50 for rat brain membrane FAAH
[7] = organism: Homo sapiens; assay: Selectivity ratio of IC50 for human recombinant DAGLalpha over Ki for human recombinant CB1 receptor
[8] = organism: Homo sapiens; assay: Selectivity ratio of IC50 for human recombinant DAGLalpha over Ki for human recombinant CB2 receptor
[9] = Selectivity ratio of IC50 for human recombinant DAGLalpha over IC50 for african green monkey MAGL
[10] = Selectivity ratio of IC50 for african green monkey MAGL over IC50 for rat brain membrane FAAH
[11] = Selectivity ratio of IC50 for african green monkey MAGL over Ki for human recombinant CB2 receptor
[12] = Selectivity ratio of IC50 for african green monkey MAGL over IC50 for human recombinant DAGLalpha
[13] = Selectivity ratio of IC50 for african green monkey MAGL over Ki for human recombinant CB1 receptor
[14] = Enhancement of ionomycin-induced stimulation of 2-AG biosynthesis in mouse N18TG2 cells at 1.5 uM; assay type: functional
Summary of the method: (§1)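 Confluent mouse N18TG2 neuroblastoma cells attached to dishes were incubated for 20 min at 37 °C in medium containing 3 µM ionomycin, with vehicle or test compound. The reaction was stopped with ice-cold methanol and lipids were extracted three times with CHCl₃. Lyophilized lipids were assayed for 2-AG by isotope-dilution LC-MS. Values are % change in 2-AG levels versus vehicle (means ± SEM, N = 3).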

[15] = Inhibition of ionomycin-induced stimulation of 2-AG biosynthesis in mouse N18TG2 cells at 0.3 uM; assay type: functional; summary of the method: as §1
[16] = Inhibition of ionomycin-induced stimulation of 2-AG biosynthesis in mouse N18TG2 cells at 1 uM; assay type: functional; summary of the method: as §1

SMILES | IC50 [1] [µM] | Ki [2] [µM] | Ki [3] [µM] | IC50 [4] [nM] | IC50 [5] [µM] | also measured
CCCCCCCCCCC[C@@H](C[C@@H]1OC(=O)[C@H]1CCCCCC)OC(=O)CNC=O | 0.41 | > 10 | > 10 | 2800 | 3 | Ratio IC50 [10]: 7; Ratio [11]: 7; Ratio IC50 [12]: 7; Ratio [13]: 7; Activity [14]: 55%
CCCCCCCCCCC[C@@H](C[C@@H]1OC(=O)[C@H]1CCCCCC)OC(=O)[C@@H](NC=O)[C@@H](C)CC | > 10 | 6 | > 10 | 16 | > 50 | Ratio IC50 [6]: 23; Ratio [7]: 23; Ratio [8]: 23; inhibition at 0.3 µM [15]: 57.3%; Ratio IC50 [9]: 23
CCCCCCCCCCC[C@@H](C[C@@H]1OC(=O)[C@H]1CCCCCC)OC(=O)[C@@H](N)CC(C)C | > 10 | – | – | > 25000 | > 50 | –
CCCCCCCCCCC[C@@H](C[C@@H]1OC(=O)[C@H]1CCCCCC)OC(=O)CCC(C)C | > 10 | – | – | > 25000 | 10.4 | –
CCCCCCCCCCC[C@@H](C[C@@H]1OC(=O)[C@H]1CCCCCC)OC(=O)[C@H](CC(C)C)NC=O [ORLISTAT] | > 10 | 2.5 | > 10 | – | – | inhibition at 1 µM [16]: 79.8%
CCCCCCCCCCC[C@@H](C[C@@H]1OC(=O)[C@H]1CCCCCC)OC(=O)[C@H](Cc1ccccc1)NC=O | > 10 | – | – | 25000 | > 50 | –
CCCCCCCCCCC[C@@H](C[C@@H]1OC(=O)[C@H]1CCCCCC)OC(=O)[C@@H](CC(C)C)NC=O | > 10 | – | – | – | – | –
CCCCCCCCCCC[C@@H](C[C@@H]1OC(=O)[C@H]1CCCCCC)OC(=O)[C@@H](N)Cc1ccccc1 | > 10 | – | – | 25000 | > 50 | –
CCCCCCCCCCC[C@@H](C[C@@H]1OC(=O)[C@H]1CCCCCC)OC(=O)[C@@H](NC(C)=O)C(C)C | > 10 | 8.4 | > 10 | 460 | > 50 | Ratio IC50 [6]: 15; Ratio [7]: 15; Ratio [8]: 15; Ratio IC50 [9]: 15
CCCCCCCCCCC[C@@H](C[C@@H]1OC(=O)[C@H]1CCCCCC)OC(=O)[C@@H](CC(C)C)NC(=O)OCc1ccccc1 | > 10 | – | – | > 25000 | > 50 | –

Now from value to molecule, other results behind:

IC50 [1] [µM] | Ki [2] [µM] | Ki [3] [µM] | IC50 [4] [nM] | IC50 [5] [µM] | SMILES | also measured
0.4 | 1.9 | 6.4 | 600 | > 50 | CCCCCCCCCCC[C@@H](C[C@@H]1OC(=O)[C@H]1CCCCCC)OC(=O)CCNC=O | –
> 10 | 1.7 | 7.4 | 1100 | 3.4 | CCCCCCCCCCC[C@@H](C[C@@H]1OC(=O)[C@H]1CCCCCC)OC(=O)[C@@H]1CCCN1C=O | –
> 10 | – | – | > 25000 | > 50 | CCCCCCCCCCC[C@@H](C[C@@H]1OC(=O)[C@H]1CCCCCC)OC(=O)[C@H](Cc1ccccc1)NC(=O)OCc1ccccc1 | –
1 | 3.1 | > 10 | 43 | > 50 | CCCCCCCCCCC[C@@H](C[C@@H]1OC(=O)[C@H]1CCCCCC)OC(=O)[C@H](C)NC=O | Ratio IC50 [6]: 23; Ratio [7]: 23; Ratio [8]: 23; Ratio IC50 [9]: 23
> 10 | – | – | > 25000 | > 50 | CCCCCCCCCCC[C@@H](C[C@@H]1OC(=O)[C@H]1CCCCCC)OC(=O)CNC(=O)OCc1ccccc1 | –
> 10 | – | – | > 25000 | > 50 | CCCCCCCCCCC[C@@H](C[C@@H]1OC(=O)[C@H]1CCCCCC)OC(=O)[C@H](CC(C)C)NC(=O)OCc1ccccc1 | –
3.5 | 2.6 | > 10 | 100 | > 50 | CCCCCCCCCCC[C@@H](C[C@@H]1OC(=O)[C@H]1CCCCCC)OC(=O)[C@@H]1CCC(=O)N1 | Ratio IC50 [6]: 15; Ratio [7]: 15; Ratio [8]: 15; Ratio IC50 [9]: 15
> 10 | 8.6 | > 10 | 430 | 6.6 | CCCCCCCCCCC[C@@H](C[C@@H]1OC(=O)[C@H]1CCCCCC)OC(=O)[C@@H](NC(C)=O)[C@@H](C)CC | Ratio IC50 [6]: 15; Ratio [7]: 15; Ratio [8]: 15; Ratio IC50 [9]: 15
> 10 | – | – | > 25000 | > 50 | CCCCCCCCCCC[C@@H](C[C@@H]1OC(=O)[C@H]1CCCCCC)OC(=O)[C@H](CC(C)C)NC(=O)OC(C)(C)C | –
> 10 | – | – | 25000 | > 50 | CCCCCCCCCCC[C@H](O)C[C@@H]1OC(=O)[C@H]1CCCCCC | –
> 10 | 5.7 | > 10 | 35 | > 50 | CCCCCCCCCCC[C@@H](C[C@@H]1OC(=O)[C@H]1CCCCCC)OC(=O)[C@@H](NC=O)C(C)C | Ratio IC50 [6]: 23; Ratio [7]: 23; Ratio [8]: 23; Ratio IC50 [9]: 23
1.7 | 2.3 | > 10 | 800 | > 50 | CCCCCCCCCCC[C@@H](C[C@@H]1OC(=O)[C@H]1CCCCCC)OC(=O)CNC(C)=O | –
